Active and inactive are the calls of the source. The calls are words filed in the database; no cut-off is given here.
Tests used:
Mus musculus [1] = experiment: Neurotoxicity in albino CF1 mouse assessed as minimal motor impairment at 300 mg/kg, ip after 4 hrs by rotarod test; type: toxicity, organism-based; design: dose 300 mg/kg, route intraperitoneal; details: in vivo
Method in brief: (§1)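 Mice dosed ip at 30, 100 or 300 mg/kg, then tested 0.5 h and 4 h after administration in the MES or scMet test. Protection was recorded as animals protected over animals tested. Neurotoxicity was recorded as motor impairment or sedation, as animals affected over animals tested.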

Mus musculus [2] = experiment: Anticonvulsant activity in albino CF1 mouse assessed as protection against subcutaneous metrazol-induced seizures at 100 mg/kg, ip after 0.5 hrs; type: functional, organism-based; design: dose 100 mg/kg; method in brief: as §1
Rattus norvegicus [3] = experiment: Neurotoxicity in pilocarpine-induced status epilepticus Sprague-Dawley albino rat model assessed as minimal motor impairment at 300 mg/kg, ip after 2 hrs by rotarod test; type: toxicity, organism-based; design: dose 300 mg/kg, route intraperitoneal; details: in vivo
Method in brief: (§2)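 Rat pilocarpine status epilepticus model: test carbamate given at 0 or 30 min after the first observed Racine stage 3 motor seizure, which marks SE onset. Neurotoxicity was scored within the same model.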

Rattus norvegicus [4] = experiment: Neurotoxicity in pilocarpine-induced status epilepticus Sprague-Dawley albino rat model assessed as minimal motor impairment at 100 mg/kg, ip after 0.5 hrs by rotarod test; type: toxicity, organism-based; design: dose 100 mg/kg, route intraperitoneal; details: in vivo
Mus musculus [5] = experiment: Anticonvulsant activity in albino CF1 mouse assessed as protection against subcutaneous metrazol-induced seizures at 30 mg/kg, ip after 0.5 hrs; type: functional, organism-based; design: dose 30 mg/kg; method in brief: as §1
Rattus norvegicus [6] = experiment: Neurotoxicity in pilocarpine-induced status epilepticus Sprague-Dawley albino rat model assessed as minimal motor impairment at 100 mg/kg, ip after 2 hrs by rotarod test; type: toxicity, organism-based; design: dose 100 mg/kg, route intraperitoneal; details: in vivo
Rattus norvegicus [7] = experiment: Neurotoxicity in pilocarpine-induced status epilepticus Sprague-Dawley albino rat model assessed as minimal motor impairment at 300 mg/kg, ip after 0.25 hr by rotarod test; type: toxicity, organism-based; design: dose 300 mg/kg, route intraperitoneal; details: in vivo; method in brief: as §2
Rattus norvegicus [8] = experiment: Neurotoxicity in pilocarpine-induced status epilepticus Sprague-Dawley albino rat model assessed as minimal motor impairment at 100 mg/kg, ip after 4 hrs by rotarod test; type: toxicity, organism-based; design: dose 100 mg/kg, route intraperitoneal; details: in vivo
Mus musculus [9] = experiment: Neurotoxicity in albino CF1 mouse assessed as minimal motor impairment at 30 mg/kg, ip after 4 hrs by rotarod test; type: toxicity, organism-based; design: dose 30 mg/kg, route intraperitoneal; details: in vivo; method in brief: as §1
Mus musculus [10] = experiment: Anticonvulsant activity in albino CF1 mouse assessed as protection against maximal electroshock-induced seizures at 100 mg/kg, ip after 4 hrs; type: functional, organism-based; design: dose 100 mg/kg; method in brief: as §1
Mus musculus [11] = experiment: Neurotoxicity in albino CF1 mouse assessed as minimal motor impairment at 300 mg/kg, ip after 0.5 hrs by rotarod test; type: toxicity, organism-based; design: dose 300 mg/kg, route intraperitoneal; details: in vivo; method in brief: as §1
Mus musculus [12] = experiment: Neurotoxicity in albino CF1 mouse assessed as minimal motor impairment at 100 mg/kg, ip after 4 hrs by rotarod test; type: toxicity, organism-based; design: dose 100 mg/kg, route intraperitoneal; details: in vivo; method in brief: as §1
Rattus norvegicus [13] = experiment: Neurotoxicity in pilocarpine-induced status epilepticus Sprague-Dawley albino rat model assessed as minimal motor impairment at 300 mg/kg, ip after 1 hr by rotarod test; type: toxicity, organism-based; design: dose 300 mg/kg, route intraperitoneal; details: in vivo; method in brief: as §2
Mus musculus [14] = experiment: Anticonvulsant activity in albino CF1 mouse assessed as protection against subcutaneous metrazol-induced seizures at 100 mg/kg, ip after 4 hrs; type: functional, organism-based; design: dose 100 mg/kg; method in brief: as §1
Rattus norvegicus [15] = experiment: Anticonvulsant activity in Sprague-Dawley albino rat assessed as protection against maximal electroshock-induced seizures at 30 mg/kg, po after 30 mins; type: functional, organism-based; design: dose 30 mg/kg
Method in brief: (§3)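 Rats dosed orally. Anti-MES protection was scored as animals protected over animals tested at each time after dosing. Neurotoxicity was scored as motor impairment or sedation, as animals affected over animals tested.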

Mus musculus [16] = experiment: Anticonvulsant activity in albino CF1 mouse assessed as protection against maximal electroshock-induced seizures at 30 mg/kg, ip after 4 hrs; type: functional, organism-based; design: dose 30 mg/kg; method in brief: as §1
Mus musculus [17] = experiment: Anticonvulsant activity in albino CF1 mouse assessed as protection against subcutaneous metrazol-induced seizures at 30 mg/kg, ip after 4 hrs; type: functional, organism-based; design: dose 30 mg/kg; method in brief: as §1
Mus musculus [18] = experiment: Anticonvulsant activity in albino CF1 mouse assessed as protection against subcutaneous metrazol-induced seizures at 300 mg/kg, ip after 0.5 hrs; type: functional, organism-based; design: dose 300 mg/kg; method in brief: as §1
Mus musculus [19] = experiment: Anticonvulsant activity in albino CF1 mouse assessed as protection against subcutaneous metrazol-induced seizures at 300 mg/kg, ip after 4 hrs; type: functional, organism-based; design: dose 300 mg/kg; method in brief: as §1
Mus musculus [20] = experiment: Anticonvulsant activity in albino CF1 mouse assessed as protection against maximal electroshock-induced seizures at 300 mg/kg, ip after 4 hrs; type: functional, organism-based; design: dose 300 mg/kg; method in brief: as §1
Mus musculus [21] = experiment: Neurotoxicity in albino CF1 mouse assessed as minimal motor impairment at 100 mg/kg, ip after 0.5 hrs by rotarod test; type: toxicity, organism-based; design: dose 100 mg/kg, route intraperitoneal; details: in vivo; method in brief: as §1
Rattus norvegicus [22] = experiment: Neurotoxicity in pilocarpine-induced status epilepticus Sprague-Dawley albino rat model assessed as minimal motor impairment at 100 mg/kg, ip after 0.25 hr by rotarod test; type: toxicity, organism-based; design: dose 100 mg/kg, route intraperitoneal; details: in vivo
Mus musculus [23] = experiment: Anticonvulsant activity in albino CF1 mouse assessed as protection against maximal electroshock-induced seizures at 100 mg/kg, ip after 0.5 hrs; type: functional, organism-based; design: dose 100 mg/kg; method in brief: as §1
Rattus norvegicus [24] = experiment: Anticonvulsant activity in Sprague-Dawley albino rat assessed as protection against maximal electroshock-induced seizures at 30 mg/kg, po after 4 hrs; type: functional, organism-based; design: dose 30 mg/kg; method in brief: as §3
Rattus norvegicus [25] = experiment: Neurotoxicity in Sprague-Dawley albino rat assessed as minimal motor impairment at 30 mg/kg, po by rotarod test; type: toxicity, organism-based; design: dose 30 mg/kg, route oral; details: in vivo; method in brief: as §3
Rattus norvegicus [26] = experiment: Anticonvulsant activity in Sprague-Dawley albino rat assessed as protection against maximal electroshock-induced seizures at 30 mg/kg, po after 1 hr; type: functional, organism-based; design: dose 30 mg/kg; method in brief: as §3
Mus musculus [27] = experiment: Anticonvulsant activity in albino CF1 mouse assessed as protection against maximal electroshock-induced seizures at 30 mg/kg, ip after 0.5 hrs; type: functional, organism-based; design: dose 30 mg/kg; method in brief: as §1
Rattus norvegicus [28] = experiment: Neurotoxicity in pilocarpine-induced status epilepticus Sprague-Dawley albino rat model assessed as minimal motor impairment at 300 mg/kg, ip after 4 hrs by rotarod test; type: toxicity, organism-based; design: dose 300 mg/kg, route intraperitoneal; details: in vivo; method in brief: as §2
Mus musculus [29] = experiment: Anticonvulsant activity in albino CF1 mouse assessed as protection against maximal electroshock-induced seizures at 300 mg/kg, ip after 0.5 hrs; type: functional, organism-based; design: dose 300 mg/kg; method in brief: as §1
Mus musculus [30] = experiment: Neurotoxicity in albino CF1 mouse assessed as minimal motor impairment at 30 mg/kg, ip after 0.5 hrs by rotarod test; type: toxicity, organism-based; design: dose 30 mg/kg, route intraperitoneal; details: in vivo; method in brief: as §1
Rattus norvegicus [31] = experiment: Neurotoxicity in pilocarpine-induced status epilepticus Sprague-Dawley albino rat model assessed as minimal motor impairment at 100 mg/kg, ip after 1 hr by rotarod test; type: toxicity, organism-based; design: dose 100 mg/kg, route intraperitoneal; details: in vivo
Rattus norvegicus [32] = experiment: Neurotoxicity in pilocarpine-induced status epilepticus Sprague-Dawley albino rat model assessed as minimal motor impairment at 300 mg/kg, ip after 0.5 hrs by rotarod test; type: toxicity, organism-based; design: dose 300 mg/kg, route intraperitoneal; details: in vivo; method in brief: as §2
Rattus norvegicus [33] = experiment: Anticonvulsant activity in Sprague-Dawley albino rat assessed as protection against maximal electroshock-induced seizures at 30 mg/kg, po after 2 hrs; type: functional, organism-based; design: dose 30 mg/kg; method in brief: as §3
Rattus norvegicus [34] = experiment: Anticonvulsant activity in ip dosed Sprague-Dawley albino rat assessed as protection against pilocarpine-induced status epilepticus after 0.5 hrs; type: functional
Method in brief: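 Pilocarpine status epilepticus model in rats. Number and severity of convulsive seizures were observed behaviourally.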

CCCCC(CC)COC(N)=O (racemic)
Activity (Mus musculus [1]): Non-toxic
Activity (Mus musculus [2]): inactive
Activity (Rattus norvegicus [3]): Toxic
Activity (Rattus norvegicus [4]): Non-toxic
Activity (Mus musculus [5]): inactive
Activity (Rattus norvegicus [6]): Non-toxic
Activity (Rattus norvegicus [7]): Toxic
Activity (Rattus norvegicus [8]): Non-toxic
Activity (Mus musculus [9]): Non-toxic
Activity (Mus musculus [10]): inactive
Activity (Mus musculus [11]): Toxic
Activity (Mus musculus [12]): Non-toxic
Activity (Rattus norvegicus [13]): Toxic
Activity (Mus musculus [14]): inactive
Activity (Rattus norvegicus [15]): inactive
Activity (Mus musculus [16]): inactive
Activity (Mus musculus [17]): inactive
Activity (Mus musculus [18]): Active
Activity (Mus musculus [19]): inactive
Activity (Mus musculus [20]): Active
Activity (Mus musculus [21]): Non-toxic
Activity (Rattus norvegicus [22]): Non-toxic
Activity (Mus musculus [23]): Active
Activity (Rattus norvegicus [24]): inactive
Activity (Rattus norvegicus [25]): Non-toxic
Activity (Rattus norvegicus [26]): inactive
Activity (Mus musculus [27]): inactive
Activity (Rattus norvegicus [28]): Toxic
Activity (Mus musculus [29]): Active
Activity (Mus musculus [30]): Non-toxic
Activity (Rattus norvegicus [31]): Non-toxic
Activity (Rattus norvegicus [32]): Toxic
Activity (Rattus norvegicus [33]): inactive

NC(=O)N1c2ccccc2C=Cc2ccccc21 [CARBAMAZEPINE]
ED50 (Rattus norvegicus [34]): 50 mg/kg

From ChEMBL document CHEMBL2086252, “Syntheses and evaluation of anticonvulsant activity of novel branched alkyl carbamates” (J Med Chem, 2012)
